PLAP act: activators of human placental alkaline phosphatase; P05187; purified PLAP enzyme, luminescent substrate read-out; stronger effect = higher value; activation fold at 20 µM; 96,000 tested, 1.2% active; AID 696; in the data active means activation fold above about 2
PostGolgi ctrl: yeast control strain growth, post-Golgi counter-screen. inhibition, % at 10 µM. AID 738. efflux-deficient yeast background strain, growth absorbance A615, 16 h. 98,000 tested, 5% active
Ecoli tolC: growth inhibitors of E. coli BW25113 tolC mutant; 65,000 tested, 2.2% active; OD615; growth inhibition, % at 10 µM (by protocol);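 active means growth inhibition at or above a cutoff equal to the mean over every tested compound plus 3 SD, cut at about 60% in these data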;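 further: growth measured after 20 h incubation at 37 °C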
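Test system: tolC-deleted E. coli BW25113 | Medium: LB with kanamycin 50 µg/mL | Compound dosing: Single concentration, 10 µM final per compound | Schedule: 37 °C, 20 h exposure | Measured by: OD at 615 nm | Evaluation: Percent growth inhibition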
PostGolgi yeast: growth inhibition of a yeast mutant, post-Golgi transport screen | 98,000 tested, 0.9% active | AID 739 | post-Golgi transport phenotypic cell assay | inhibition, % at 10 µM;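 further: yeast cells grown in 1536-well plates; yeast grown about 18 h at 30C before absorbance read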
HePTP inh: inhibitors of human HePTP phosphatase. P35236. recombinant HePTP phosphatase activity, OD absorbance. inhibition, % at 20 µM. 110,000 tested, 0.64% active. AID 521; in the data active means inhibition above about 50%;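 further: plate controls were vehicle for no effect and reference inhibitor for full effect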
Target sequence (P35236 whole entry, looked up): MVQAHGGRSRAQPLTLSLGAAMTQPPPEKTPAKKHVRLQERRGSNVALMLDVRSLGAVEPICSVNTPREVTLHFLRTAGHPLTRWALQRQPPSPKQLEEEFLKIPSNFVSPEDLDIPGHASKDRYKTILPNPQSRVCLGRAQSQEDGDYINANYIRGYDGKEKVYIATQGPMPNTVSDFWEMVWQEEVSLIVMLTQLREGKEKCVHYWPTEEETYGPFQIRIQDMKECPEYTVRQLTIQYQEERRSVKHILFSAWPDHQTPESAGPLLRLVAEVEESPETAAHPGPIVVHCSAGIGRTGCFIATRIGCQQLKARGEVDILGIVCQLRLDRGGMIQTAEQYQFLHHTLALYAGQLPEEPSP
E coli WT exp: E. coli BW25113 growth inhibition, expanded screen | OD600 absorbance | growth inhibition, % at 100 µM | 98,000 tested, 0.15% active | AID 710;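 active means growth inhibition above about 50% at one test dose, limit read from the data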;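 further: growth measured after 20 h incubation at 37 °C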
Active calls of the source: *; / = not tested or not shown. A selection: hits, their analogues and other compounds. The true share with any hit is near 5.4%. Unless noted, no stated cut-off is given here; in the data, active means inhibition above about 30%; inactive means the rest.

SMILES | PLAP act | PostGolgi ctrl | Ecoli tolC | PostGolgi yeast | HePTP inh | E coli WT exp
COC(=O)c1ccc(NC(=O)COc2ccc3ccccc3c2)cc1 | / | / | / | / | -2 | /
CC1CCN(S(=O)(=O)c2ccc(Cl)cc2Br)CC1 | 0.7 | 9 | 98* | 6 | 3 | 8
Fc1ccc(Sc2nc(-c3ccccc3)nnc2C(F)(F)F)cc1 | 0.6 | 72* | / | 16 | / | 4
O=C(Nc1ccc2c(c1)OCCO2)c1cc2sccc2n1Cc1ccccc1 | 0.9 | 0 | / | -2 | / | -23
CCCCNC(=O)c1cc2n(n1)C(C(F)(F)F)CC(c1ccccc1)N2 (stereo not given) | 0.8 | 35* | 8 | 1 | 3 | -4
CCOc1ccccc1N1CCN(C(=O)c2cc3c(s2)CCC3)CC1 | 1.4 | 40* | 19 | 17 | -2 | 4
CC(C)(C)n1nnnc1C(c1cccnc1)N(Cc1ccccc1)Cc1cccs1 (stereo not given) | 0.9 | 21 | / | -3 | / | -23
COc1ccc(OC)c(C2c3c(-c4ccccc4)n[nH]c3C(=O)N2c2ccccc2)c1 (stereo not given) | / | / | / | / | -3 | /
N#Cc1cnn(-c2nc(SCc3ccccc3)nc3sc4c(c23)CCCC4)c1N | 0.9 | 34* | 2 | 14 | 9 | -8
CC1CC(C)CN(C(=O)CSc2nnc(-c3ccc(F)cc3)o2)C1 (stereo not given) | 0.8 | 9 | 1 | -2 | -8 | 5
CCC(C)Nc1nc(-c2cccc(OC)c2O)nc2ccccc12 (stereo not given) | / | 72* | 12 | 25 | 7 | -9
COc1ccc(C(=S)N2CCCC2)c(OC)c1 | / | / | / | / | 94* | /
C=C(C)C1CCC(C)=C1COC(=O)Nc1ccccc1 (stereo not given) | 0.9 | 24 | 78* | 3 | 8 | -13
Cc1onc(-c2c(Cl)cccc2Cl)c1C(=O)NC1CCCC1 | / | / | / | / | -13 | /
COc1cc(/C=C2\SC(=Nc3ccccc3)N(c3ccccc3)C2=O)cc(Br)c1OC | / | / | / | / | 3 | /
CC(=O)NN1C(=O)/C(=C/c2cc3c(cc2[N+](=O)[O-])OCO3)SC1=S | / | / | / | / | 93* | /
COc1ccc(-c2n[nH]c(C)c2-c2cnn(-c3ccccc3)c2)c(O)c1 | / | / | 14 | / | 2 | /
O=C(COC(=O)c1ccccc1Oc1ccccc1)NC1CCS(=O)(=O)C1 (stereo not given) | 0.9 | 13 | -10 | 8 | -2 | -4
COc1ccc(C(=O)N2CCN(C(=O)Cc3ccccc3)CC2)cc1OC | 1.3 | 47* | -3 | 0 | -5 | -5
Cc1onc(-c2c(F)cccc2Cl)c1C(=O)NC1CCSC1=O (stereo not given) | 2.1* | -2 | / | -2 | / | 1
Cc1ccc(C(=O)O/N=C(\N)c2ccccn2)cc1[N+](=O)[O-] | / | / | / | / | 2 | /
Clc1ccc(Nc2ncnc3ccc(Br)cc23)cc1 | 1.1 | 33* | / | -3 | / | -5
COc1nc(Nc2cccc(C)c2)nc(N2CCCCC2)n1 | 0.9 | 36* | 8 | 5 | 3 | 2
COc1ccc(-c2nc(-n3c(C)c(C(C)=O)c(C(C)=O)c3C)sc2C)cc1OC | 1.5 | 29 | / | -9 | / | -15
Cc1[nH]n2c(=O)cc(C(C)C)nc2c1-c1ccccc1 | 1.3 | 10 | 54 | 3 | 4 | -7
SMILES | PLAP act | PostGolgi ctrl | Ecoli tolC | PostGolgi yeast | HePTP inh | E coli WT exp
CC1=NN(c2nc(-c3ccc(F)cc3)cs2)C(=O)/C1=C\c1ccc2c(c1)OCO2 | / | / | / | / | 12 | /
COc1cc(/C=N/N2C(=O)CSC2=S)ccc1OCCOc1cc(C)ccc1C(C)C | / | / | / | / | -11 | /
O=C1N=C(N2CCOCC2)S/C1=C\c1ccoc1 | / | / | / | / | -15 | /
Cc1cc(C)c(S(=O)(=O)Nc2cc(Cl)c3oc4c(c3c2)C(=O)CCC4)c(C)c1 | / | / | / | / | 12 | /
CC(C)c1ccc(S(=O)(=O)c2n[nH]n3c2nc(=O)c2ccccc23)cc1 | / | 57* | 17 | 0 | / | -13
Cc1cc2ncn(C3CC(=O)N(C)C3=O)c2cc1C (stereo not given) | 1 | 8 | / | 5 | / | -1
O=C(CN1CCC(O)(c2ccc3c(c2)OCO3)CC1)OC1CCCCC1 | 1.2 | 41* | -4 | -5 | 2 | 2
Cc1ccc(Cl)cc1NC(=O)CC(O)(C(F)(F)F)C(F)(F)F | 0.9 | 28 | 99* | 9 | 2 | 31
COc1ccccc1/C=C1\SC(=S)N(Cc2ccco2)C1=O | / | / | / | / | -12 | /
Cc1ccc(Cn2ccc(=O)c(OCc3ccccc3)c2C)cc1 | 0.9 | 9 | / | -6 | / | 9
